Where two headings read alike, the source gives them in different places.
Experiments:
sigma-1 receptor [1] = target: T1, sigma-1 receptor (Rattus norvegicus, UniProt Q9R0C9); test: Protection of [125I]IAF photolabeling of sigma-1 receptor in rat liver membranes; format: binding; conditions: for protection of [125I]IAF photolabeling of the sigma-1 receptor: 1 nM [125I]IAF
sigma-1 receptor [2] = target: T1, sigma-1 receptor; test: Protection of [125I]-IACoc photolabeling in rat liver membranes; format: binding; conditions: for protection of [125I]-IACoc photolabeling of the 26-kD sigma-1 receptor: 1 nM [125I]-IACoc; for protection against sigma-1 receptor [125I]-IACoc photolabeling (in words): even at these high concentrations (50 and 100 μM)
[3] = tested on: human cardiac Na+ channel hNav1.5; test: Patch-clamp INa in HEK293 cells stably expressing hNav1.5; format: cell-based; conditions: 100 μM, steps from −80 to −10 mV, n = 3
Procedure, shortened: (§1)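 Whole-cell INa was recorded in hNav1.5-expressing cells (HEK293; COS-7 transiently transfected). Currents were evoked by steps from −80 to −10 mV before, during and after washout of 100 μM test compound. Inhibition was derived from peak INa, reported as mean ± SEM of n = 3 cells.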

[4] = tested on: human cardiac Na+ channel hNav1.5; test: Patch-clamp INa in COS-7 cells transiently transfected with hNav1.5; format: cell-based; conditions: 100 μM, n = 3
Procedure, shortened: as §1

[5] = tested on: WT neonatal cardiac myocytes; test: Patch-clamp INa in WT neonatal cardiac myocytes; format: cell-based; conditions: Mus musculus, read-out: inhibition of INa
Procedure, shortened: (§2)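 Neonatal cardiac myocytes came from wild-type and sigma-1 receptor knock-out mice. INa was evoked by steps from −80 to −10 mV and recorded in the absence of, during and after washout of 100 μM test compound.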

KO myocytes = test: Patch-clamp INa in sigma-1 receptor KO neonatal cardiac myocytes; format: cell-based, mouse; conditions: 100 μM, n = 7
Procedure, shortened: as §2

WT mice = test: Open-field assay, WT mice; format: in vivo, mouse
sigma-2 receptor [6] = target: T2, sigma-2 receptor (Homo sapiens, UniProt Q5BJF2); test: Sigma-2 receptor binding
T2 sequence (Q5BJF2 whole entry, species assumed): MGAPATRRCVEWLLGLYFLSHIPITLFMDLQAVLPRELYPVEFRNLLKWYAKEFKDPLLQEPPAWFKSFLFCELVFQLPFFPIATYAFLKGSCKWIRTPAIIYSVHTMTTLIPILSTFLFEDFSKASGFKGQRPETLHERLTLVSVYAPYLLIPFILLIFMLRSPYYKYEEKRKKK

sigma-1 receptor [7] = target: T3, sigma-1 receptor (Homo sapiens, UniProt Q99720); conditions: read-out: sigma-1 Kd; cited from earlier work
T3 sequence (Q99720 whole entry, species assumed): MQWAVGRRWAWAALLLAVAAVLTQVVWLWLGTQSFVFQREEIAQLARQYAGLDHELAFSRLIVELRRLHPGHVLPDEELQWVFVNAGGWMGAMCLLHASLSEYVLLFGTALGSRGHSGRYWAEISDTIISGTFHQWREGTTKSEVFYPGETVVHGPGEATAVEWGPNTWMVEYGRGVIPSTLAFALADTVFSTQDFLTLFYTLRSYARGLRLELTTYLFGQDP

sigma-2 receptor [8] = target: T2, sigma-2 receptor; conditions: read-out: sigma-2 Kd; cited from earlier work
sigma-2 receptor [9] = target: T4, sigma-2 receptor (Rattus norvegicus, UniProt Q5U3Y7); test: Protection of [125I]IAF photolabeling of sigma-2 receptor in rat liver membranes; format: binding; conditions: for protection of [125I]IAF sigma-2 receptor photolabeling: 1 nM [125I]IAF
T4 sequence (Q5U3Y7 1-176): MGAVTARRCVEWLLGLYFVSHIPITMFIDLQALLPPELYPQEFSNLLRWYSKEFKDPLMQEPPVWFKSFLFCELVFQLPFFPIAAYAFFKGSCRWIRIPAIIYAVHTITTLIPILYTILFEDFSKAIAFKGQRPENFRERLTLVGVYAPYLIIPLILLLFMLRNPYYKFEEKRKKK

sigma-1 receptor KO mice = test: Open-field assay, sigma-1 receptor KO mice; format: in vivo, mouse; conditions: 3 mg/kg, ip, n = 6
sigma-1 receptor [10] = target: T3, sigma-1 receptor; test: Competition binding against

T1 sequence (Q9R0C9 whole entry): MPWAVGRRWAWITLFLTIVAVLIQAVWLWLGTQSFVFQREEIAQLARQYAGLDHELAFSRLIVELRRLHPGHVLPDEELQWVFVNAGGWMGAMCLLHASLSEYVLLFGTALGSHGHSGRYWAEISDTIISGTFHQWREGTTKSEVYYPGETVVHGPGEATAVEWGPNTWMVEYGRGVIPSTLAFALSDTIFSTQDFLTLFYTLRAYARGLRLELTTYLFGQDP

SMILES: CC(C)=CCN1CC[C@]2(C)c3cc(O)ccc3C[C@H]1[C@H]2C [(+)-pentazocine, reference compound]
- protection of sigma-1 receptor photolabeling (in words) (sigma-1 receptor [1]; 10 μM, [125I]-IACoc or [125I]IAF): protected

SMILES: CN(C)CCc1c[nH]c2ccccc12 [DMT, N,N-dimethyltryptamine]
- protection of [125I]-IACoc photolabeling of the 26-kD sigma-1 receptor (sigma-1 receptor [2]; 50 μM): 61%
- protection of [125I]-IACoc photolabeling of the 26-kD sigma-1 receptor (sigma-1 receptor [2]; 100 μM): ~100%
- protection of [125I]IAF photolabeling of the sigma-1 receptor (sigma-1 receptor [1]; 10 μM): 31%
- protection of [125I]IAF photolabeling of the sigma-1 receptor (sigma-1 receptor [1]; 50 μM): 43%
- protection of [125I]IAF photolabeling of the sigma-1 receptor (sigma-1 receptor [1]; 100 μM): 69%
- inhibition of INa [3]: 62 ± 3%
- inhibition of INa [4]: 22 ± 4%
- inhibition at 100 µM [5]: 29 ± 3%
- reduction of INa (KO myocytes): 7 ± 2%
- distance traveled in open-field assay (hypermobility) (WT mice; 2 mg/kg ip, 2 hours after pargyline (75 mg/kg, ip), n = 12): 7025 ± 524.1 cm

SMILES: CNCCc1c[nH]c2ccccc12 [N-methyltryptamine]
- protection against sigma-1 receptor [125I]-IACoc photolabeling (in words) (sigma-1 receptor [2]): protected minimally

SMILES: CNCCc1ccc(O)cc1 [N-methyltyramine]
- Kd (sigma-2 receptor [6]; read-out: sigma-2 receptor Kd): 6.61 µM

SMILES: COC(=O)C1C(OC(=O)c2ccc(N=[N+]=[N-])c(I)c2)CC2CCC1N2C (stereo not shown) [[^125I]-IACoc, 3-[^125I]iodo-4-azidococaine]
- Kd (sigma-1 receptor [7]): 0.000126 µM

SMILES: CC1CN(CCCc2ccc(N=[N+]=[N-])c(I)c2)CC(C)O1 (stereo not shown) [[^125I]IAF, 1-N-(2′,6′-dimethyl-morpholino)-3-(4-azido-3-[^125I]iodo-phenyl) propane]
- Kd (sigma-1 receptor [7]): 0.194 µM
- Kd (sigma-2 receptor [8]): 2.78 µM

SMILES: O=C(CCCN1CCC(O)(c2ccc(Cl)cc2)CC1)c1ccc(F)cc1 [haloperidol, reference compound]
- protection of sigma-2 receptor photolabeling (in words) (sigma-2 receptor [9]; 10 μM, [125I]IAF): protected

SMILES: CN[C@@H](C)Cc1ccccc1 [methamphetamine, reference compound]
- hypermobility in open-field assay (in words) (WT mice; 3 mg/kg, ip, n = 6): induced hypermobility
- hypermobility in open-field assay (in words) (sigma-1 receptor KO mice): induced hypermobility

SMILES: NCCc1ccccc1 [phenethylamine]
- Kd (sigma-1 receptor [10]): 97.4 µM
- Kd (sigma-2 receptor [6]): 7.31 µM

SMILES: NCCc1c[nH]c2ccccc12 [tryptamine]
- Kd (sigma-1 receptor [10]): 431 µM
- Kd (sigma-2 receptor [6]): 4.91 µM
- protection against sigma-1 receptor [125I]-IACoc photolabeling (in words) (sigma-1 receptor [2]): protected minimally
- protection of [125I]IAF sigma-2 receptor photolabeling (sigma-2 receptor [9]; 10 μM): 47%
- protection of [125I]IAF sigma-2 receptor photolabeling (sigma-2 receptor [9]; 50 μM): 78%
- protection of [125I]IAF sigma-2 receptor photolabeling (sigma-2 receptor [9]; 100 μM): 79%

SMILES: NCCc1ccc(O)cc1 [tyramine]
- Kd (sigma-1 receptor [10]): > 30000 µM

From PMC2947205 (Science (New York, N.Y.), 2009)
